ChEMBL document CHEMBL3259746, “Identification of [1,2,3]triazolo[4,5-d]pyrimidin-7(6H)-ones as novel inhibitors of Chikungunya virus replication” (J Med Chem, 2014)

Key:
[1] = tested on: Chikungunya virus; assay: Antiviral activity against Chikungunya virus Indian Ocean strain 899 infected in African green monkey Vero cells assessed as inhibition of virus-induced cytopathic effect after 7 days by MTS/PMS method; format: functional, cell-based; conditions: Indian Ocean strain 899, Vero, 168 h
[2] = Cytotoxicity against non-infected African green monkey Vero cells after 7 days by MTS/PMS method; format: cell-based; conditions: chlorocebus sabaeus
[3] = tested on: Chikungunya virus; assay: Antiviral activity against Chikungunya virus LR2006-OPY1 infected in African green monkey Vero E6 cells assessed as reduction in virus yield after 2 days by real time RT-PCR analysis; format: functional, cell-based; conditions: 48 h
[4] = tested on: Chikungunya virus; assay: Antiviral activity against Chikungunya virus Venturini infected in African green monkey Vero E6 cells assessed as reduction in virus yield after 2 days by real time RT-PCR analysis; format: functional, cell-based; conditions: 48 h
[5] = tested on: Chikungunya virus; assay: Antiviral activity against Chikungunya virus Congo 95 infected in African green monkey Vero E6 cells assessed as reduction in virus yield after 2 days by real time RT-PCR analysis; format: functional, cell-based; conditions: Congo 95, Vero, 48 h
[6] = tested on: Chikungunya virus; assay: Antiviral activity against Chikungunya virus St. Martin infected in African green monkey Vero E6 cells assessed as reduction in virus yield after 2 days by real time RT-PCR analysis; format: functional, cell-based; conditions: 48 h
[7] = tested on: Semliki Forest virus; assay: Antiviral activity against Semliki forest virus Vietnam infected in African green monkey Vero E6 cells assessed as reduction in virus yield after 2 days by real time RT-PCR analysis; format: functional, organism-based; conditions: 48 h
[8] = tested on: Sindbis virus; assay: Antiviral activity against Sindbis virus HRsp infected in African green monkey Vero E6 cells assessed as reduction in virus yield after 2 days by real time RT-PCR analysis; format: functional, organism-based; conditions: 48 h
[9] = Cytotoxicity against non-infected African green monkey Vero E6 cells up to 300 uM after 2 days; format: cell-based; conditions: chlorocebus sabaeus, 48 h
Summary of the method: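 Uninfected Vero E6 cells were tested up to 300 μM under the same settings as the 2-day virus-yield assay: 5 × 10⁴ cells/well, 2.5% FCS medium, and 2-fold dilutions in triplicate.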

[10] = Selectivity index, ratio of CC50 for African green monkey Vero cells to EC50 for Chikungunya virus Indian Ocean strain 899 infected in African green monkey Vero cells; format: toxicity, cell-based; conditions: read-out: Ratio CC50/EC50

Compound | EC50 [1] | EC90 [1] | CC50 at 168 h [2] | other results
CC(=O)c1cccc(-n2nnc3c(Cl)nc(C)nc32)c1 | > 174 µM | > 174 µM | > 174 µM | 
CCCOc1ccc(-n2nnc3c(=O)[nH]c(C)nc32)cc1 | 169 µM | > 701 µM | 594 µM | 
CC(=O)c1cccc(-n2nnc3c(=O)[nH]c(C)nc32)c1 | 19 µM | 38 µM | > 743 µM | EC50 [3]: 25 µM; EC50 [4]: 26 µM; EC50 [5]: 6.4 µM; EC50 [6]: 24 µM; EC50 [7]: > 464 µM; EC50 [8]: > 464 µM; Activity [9]: Non-toxic
Cc1nc2c(nnn2-c2cccc(C(=O)O)c2)c(=O)[nH]1 | > 399 µM | > 399 µM | > 638 µM | 
CC(=O)c1cccc(-n2nnc3c(=O)[nH]cnc32)c1 | > 490 µM | > 490 µM | > 784 µM | 
Cc1nc2c(nnn2-c2cccc(OC(C)C)c2)c(=O)[nH]1 | 12 µM | 156 µM | > 704 µM | 
Cc1nc2c(nnn2-c2cccc(N(C)C)c2)c(=O)[nH]1 | > 370 µM | > 370 µM | 538 µM | 
Cc1nc2c(nnn2-c2cccc(C#N)c2)c(=O)[nH]1 | 131 µM | 187 µM | > 793 µM | 
CC(=O)c1cccc(-n2nnc3c(N)nc(C)nc32)c1 | 225 µM | 309 µM | > 746 µM | 
Cc1nc2c(nnn2-c2cccc(C(=O)c3ccccc3)c2)c(=O)[nH]1 | 23 µM | 47 µM | > 604 µM | 
Cc1nc2c(nnn2-c2cccc(Cl)c2)c(=O)[nH]1 | 32 µM | 235 µM | > 764 µM | 
COc1cccc(-n2nnc3c(=O)[nH]c(C)nc32)c1 | 28 µM | 179 µM | > 777 µM | 
CC(=O)c1cccc(-n2nnc3c(=O)n(C)c(C)nc32)c1 | > 441 µM | > 441 µM | > 706 µM | 
CC(=O)Nc1cccc(-n2nnc3c(=O)[nH]c(C)nc32)c1 | 318 µM | 425 µM | 206 µM | 
CCOC(=O)c1cccc(-n2nnc3c(=O)[nH]c(C)nc32)c1 | 202 µM | 331 µM | 322 µM | 
CC(=O)c1cccc(-n2c(C)nc3c(=O)[nH]c(C)nc32)c1 | > 440 µM | > 440 µM | > 703 µM | 

Compound | EC50 [1] | EC90 [1] | CC50 at 168 h [2] | other results
CCc1nc2c(nnn2-c2cccc(OC(C)C)c2)c(=O)[nH]1 | 3 µM | 18 µM | > 668 µM | EC50 [3]: 2.6 µM; EC50 [4]: 1.4 µM; EC50 [5]: 0.75 µM; EC50 [6]: 2.9 µM; EC50 [7]: 219 µM; EC50 [8]: 69 µM; Activity [9]: Non-toxic; selectivity ratio [10]: > 222
CC(=O)c1cccc(-n2cnc3c(=O)[nH]c(C)nc32)c1 | 127 µM | 161 µM | 491 µM | 
CCCc1nc2c(nnn2-c2cccc(OC(C)C)c2)c(=O)[nH]1 | > 399 µM | > 399 µM | > 638 µM | 
CC(=O)c1ccc(-n2nnc3c(=O)[nH]c(C)nc32)cc1 | 326 µM | > 743 µM | > 743 µM | 
CNc1nc(C)nc2c1nnn2-c1cccc(C(C)=O)c1 | > 443 µM | > 443 µM | 514 µM | 
CC(C)Oc1cccc(-n2nnc3c(=O)[nH]c(C(F)(F)F)nc32)c1 | 68 µM | > 147 µM | 104 µM | 
Cc1nc2c(nnn2-c2ccc3c(c2)OCO3)c(=O)[nH]1 | > 461 µM | > 461 µM | > 737 µM | 
CC(C)Oc1cccc(-n2nnc3c(=O)[nH]c(=O)[nH]c32)c1 | > 435 µM | > 435 µM | > 696 µM | 
COc1nc(C)nc2c1nnn2-c1cccc(C(C)=O)c1 | > 441 µM | > 441 µM | 495 µM | 
Cc1nc2c(nnn2Cc2cccc(OC(C)C)c2)c(=O)[nH]1 | 167 µM | 232 µM | > 872 µM | 
COc1ccccc1-n1nnc2c(=O)[nH]c(C)nc21 | 348 µM | 460 µM | > 777 µM | 
CC(C)Oc1cccc(-n2nnc3c(=O)[nH]c(C(C)C)nc32)c1 | 280 µM | > 638 µM | > 638 µM | 
CC(C)Oc1cccc(-n2nnc3c(=O)[nH]c(-c4ccncc4)nc32)c1 | 75 µM | > 144 µM | 82 µM | 
CCN(CC)CCCC(C)Nc1ccnc2cc(Cl)ccc12 (centres undefined) [CHLOROQUINE] |  | 21 µM |  | 
CC(C)Oc1cccc(-n2nnc3c(=O)[nH]c(-c4ccccc4)nc32)c1 | 204 µM | > 360 µM | 277 µM | 
CC(C)Oc1cccc(-n2nnc3c(=O)[nH]c(CC#N)nc32)c1 | 115 µM | 137 µM | 215 µM | 
